Source: ChEMBL document CHEMBL1152540, “Antioxidant efficacy of iridoid and phenylethanoid glycosides from the medicinal plant Teucrium chamaedris in cell-free systems” (Bioorg Med Chem, 2009)

Legend:
[1] = Antioxidant activity assessed as inhibition of H2O2-induced bovine serum albumin oxidation after 10 mins by spectrophotometry; format: functional; settings: in the assay text read “after 1 hr” for “after 10 mins”
How it was run: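 BSA (10 mg/mL) was incubated 1 h at 37 °C in 20 mM phosphate, pH 7.4, with FeCl3 400 µM, H2O2 3 mM, ascorbate 400 µM and metabolite at 5, 10 or 20 µM. Carbonyls were derivatized with DNPH (20 mM in 2 N HCl) and TCA 20%, then centrifuged. The pellet was washed with EtOH/EtOAc, dissolved in 6 M guanidine-HCl, pH 6.5, and read at 370 nm. Runs were in triplicate, as % versus blank.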

[2] = Antioxidant activity assessed as trolox equivalent of lipid peroxidation inhibition after 60 mins by TBARS assay; format: functional
[3] = Antioxidant activity assessed as trolox equivalent of inhibition of Fe3+ ion-induced 2-deoxyribose oxidation after 24 hrs by TBA method; format: functional
[4] = Antioxidant activity assessed as trolox equivalent of inhibition of H2O2-induced bovine serum albumin oxidation after 1 hr by spectrophotometry
[5] = Antioxidant activity assessed as inhibition of lipid peroxidation after 60 mins by TBARS assay; format: functional
How it was run: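 Olive oil (10.0 µg) was emulsified with Tween-40 in 0.2 M Tris-HCl, pH 7.4. The emulsion was UV-irradiated at 254 nm for 60 min, then stirred 24 h at room temperature. Thiobarbituric acid-reactive species were developed in a boiling water bath for 90 min and centrifuged, and the supernatant was read at 532 nm. Inhibition was given as % versus a blank without compound.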

[6] = system: Radical scavenging activity; assay: Antioxidant activity assessed as DPPH radical scavenging activity after 30 mins by spectrophotometry; format: functional
[7] = system: Radical scavenging activity; assay: Antioxidant activity assessed as trolox equivalent of DPPH radical scavenging activity after 30 mins by spectrophotometry; format: functional
[8] = Antioxidant activity assessed as inhibition of Fe3+ ion-induced 2-deoxyribose oxidation after 24 hrs by TBA method; format: functional
How it was run: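 EDTA, FeCl3 and H2O2 (1.0 mM each) were preincubated for 1 h at 37 °C. 2-Deoxyribose (28 mM) and ascorbic acid (1.0 mM) were then added. Compounds at 5, 10 or 20 µM (150 µL per 1350 µL mixture) were incubated 24 h at 37 °C. Degradation was measured with TBA 0.5%/TCA 2.5% at 90 °C for 3 h, read at 532 nm, in triplicate.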

[9] = Antioxidant activity assessed as inhibition of H2O2-induced bovine serum albumin oxidation after 1 hr by spectrophotometry
[10] = Antioxidant activity assessed as hydroxyl radical scavenging activity at 20 uM; format: functional

Structure (SMILES) | IC50 [1] [µM] | Activity [2] | Activity [3] | Activity [4] | IC50 [5] [µM] | Activity [6] | IC50 [6] [µM] | Activity [7] | IC50 [8] [µM] | IC50 [9] [µM] | Activity [10] [%]
COc1cc(/C=C/C(=O)O[C@H]2[C@H](O[C@@H]3O[C@@H](C)[C@H](O)[C@@H](O)[C@H]3O[C@@H]3OC[C@H](O)[C@@H](O)[C@H]3O)[C@@H](O)[C@H](OCCc3ccc(O)c(O)c3)O[C@@H]2CO)ccc1O | 32.8 | 1.5 | 0.6 | 2.1 | 20.9 | Dose-dependent effect | 14 | 1.5 | 32 |  | 
C[C@@H]1O[C@@H](O[C@@H]2[C@@H](O)[C@H](OCCc3ccc(O)c(O)c3)O[C@H](CO)[C@H]2OC(=O)/C=C/c2ccc(O)c(O)c2)[C@H](O)[C@H](O)[C@H]1O [ACETOSIDE] | 57.2 | 3.3 | 0.5 | 1.2 | 9.7 | Dose-dependent effect | 15.3 | 1.3 | 26.4 |  | 
Cc1c(C)c2c(c(C)c1O)CCC(C)(C(=O)O)O2 (stereo unspecified) [TROLOX] | 69.2 |  |  |  | 31.8 |  | 21 |  | 18 |  | 
COc1ccc(/C=C/C(=O)OC[C@H]2O[C@@H](O[C@H]3OC=C[C@@]4(O)[C@@H]3[C@](C)(O)C[C@@H]4O)[C@H](O)[C@@H](O)[C@@H]2O)cc1OC |  | 1 | 0.7 | 6.5 | 33.1 | Dose-dependent effect | > 300 |  | 26.5 | 10.7 | 
COc1ccc(/C=C/C(=O)OC[C@H]2O[C@@H](O[C@H]3OC=C[C@@]4(O)[C@@H]3[C@](C)(O)C[C@@H]4O)[C@H](O[C@@H]3O[C@H](CO)[C@@H](O)[C@H](O)[C@H]3O)[C@@H](O)[C@@H]2O)cc1 | 12.8 | 0.8 | 1.4 | 5.4 | 39 | Dose-dependent effect | > 300 |  | 12.9 |  | 
C[C@@H]1O[C@@H](O[C@@H]2[C@@H](O)[C@H](OCCc3ccc(O)c(O)c3)O[C@H](CO)[C@H]2OC(=O)/C=C/c2ccc(O)c(O)c2)[C@H](O[C@@H]2OC[C@H](O)[C@@H](O)[C@H]2O)[C@H](O)[C@H]1O | 44.8 | 2 | 0.5 | 1.5 | 16.3 | Dose-dependent effect | 16.5 | 1.4 | 34.6 |  | 54.7
COc1cc(/C=C/C(=O)OC[C@H]2O[C@@H](OCCc3ccc(O)c(O)c3)[C@H](O)[C@@H](O[C@@H]3O[C@@H](C)[C@H](O)[C@@H](O)[C@H]3O[C@@H]3OC[C@H](O)[C@@H](O)[C@H]3O)[C@@H]2O)ccc1O | 18.1 | 0.7 | 0.5 | 3.8 | 46.7 | Dose-dependent effect | 11 | 1.9 | 37.3 |  | 
COc1ccc(/C=C/C(=O)OC[C@H]2O[C@@H](O[C@H]3OC=C[C@@]4(O)[C@@H]3[C@](C)(O)C[C@@H]4O)[C@H](O)[C@@H](O)[C@@H]2O)cc1 |  | 0.5 | 1.4 | 6.6 | 67.3 | Dose-dependent effect | > 300 |  | 13.2 | 10.4 | 
COc1ccc(/C=C/C(=O)OC[C@H]2O[C@@H](O[C@H]3OC=C[C@H]4[C@@H]3[C@](C)(O)C[C@@H]4O)[C@H](O)[C@@H](O)[C@@H]2O)cc1OC |  |  |  |  |  |  | > 300 |  |  |  | 
CC(=O)O[C@]1(C)C[C@H](O)[C@H]2C=CO[C@H](O[C@@H]3O[C@H](CO)[C@@H](O)[C@H](O)[C@H]3O)[C@H]21 | 38.9 | 0.7 | 0.3 | 1.8 | 44.2 | Dose-dependent effect | > 300 |  | 52.2 |  | 
C[C@@H]1O[C@@H](O[C@@H]2[C@@H](O)[C@H](OCCc3ccc(O)c(O)c3)O[C@H](COC(=O)/C=C/c3ccc(O)c(O)c3)[C@H]2O)[C@H](O[C@@H]2OC[C@H](O)[C@@H](O)[C@H]2O)[C@H](O)[C@H]1O | 38 | 1.2 | 0.7 | 1.8 | 26.3 | Dose-dependent effect | 38.3 | 0.5 | 33.5 |  | 
CC(=O)O[C@]1(C)C[C@H](O)[C@@]2(O)C=CO[C@H](O[C@@H]3O[C@H](CO)[C@@H](O)[C@H](O)[C@H]3O)[C@H]21 | 23.5 | 0.7 | 0.3 | 2.9 | 45.5 | Dose-dependent effect | > 300 |  | 51 |  | 
